Assay results taken from ChEMBL document CHEMBL1129944, “[[(Arylpiperazinyl)alkyl]thio]thieno[2,3-d]pyrimidinone derivatives as high-affinity, selective 5-HT1A receptor ligands” (J Med Chem, 1997).

Key:
[1] = molecular target: D(1A) dopamine receptor (Rattus norvegicus, UniProt P18901); assay: In vitro inhibitory concentration against radioligand [3H]SCH-23390 binding to Dopamine receptor D1 in rat striatal membrane; assay type: cell membranes, Striatum
How it was run: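 Rat striatal membranes were incubated in 50 mM Tris-HCl pH 7.1 containing 10 μM pargyline, 120 mM NaCl, 5 mM KCl, 2 mM CaCl2, 1 mM MgCl2 and 0.1% ascorbic acid. [3H]SCH23390 0.4 nM final, 15 min at 37 °C; nonspecific binding with (-)-cis-flupentixol 10 μM. Filtered and counted; IC50 by curve analysis.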

[2] = molecular target: T1, 5-hydroxytryptamine receptor 1A (Rattus norvegicus, UniProt P19327); assay: In vitro inhibitory concentration against radioligand [3H]8-OH-DPAT binding to 5-hydroxytryptamine 1A receptor in rat hippocampal membrane.; assay type: cell membranes, Hippocampus
T1 sequence (P19327 whole entry): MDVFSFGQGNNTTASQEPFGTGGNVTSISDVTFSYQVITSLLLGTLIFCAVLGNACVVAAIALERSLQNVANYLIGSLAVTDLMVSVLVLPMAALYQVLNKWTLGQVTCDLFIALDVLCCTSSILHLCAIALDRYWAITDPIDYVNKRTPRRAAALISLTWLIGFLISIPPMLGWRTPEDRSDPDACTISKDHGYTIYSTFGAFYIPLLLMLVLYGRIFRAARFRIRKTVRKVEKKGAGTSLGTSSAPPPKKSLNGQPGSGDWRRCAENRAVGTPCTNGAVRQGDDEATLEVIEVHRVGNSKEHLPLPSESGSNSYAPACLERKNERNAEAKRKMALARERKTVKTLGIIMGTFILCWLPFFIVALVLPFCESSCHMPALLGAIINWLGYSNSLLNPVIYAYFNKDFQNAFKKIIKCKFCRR
How it was run: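 Rat hippocampal membranes (male SD rats, ~150 g) were washed in 50 mM Tris-HCl pH 7.4, including 10 min at 37 °C. Incubation buffer contained 4 mM CaCl2 and 10 μM pargyline. Filtered onto GF/B and counted; 50% inhibitory concentration from fitted curves.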

[3] = molecular target: 5-hydroxytryptamine receptor 2A (Rattus norvegicus, UniProt P14842); assay: In vitro inhibitory concentration against radioligand [3H]ketanserin binding to 5-hydroxytryptamine 2A receptor in rat cortical membrane; assay type: cell membranes
How it was run: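 Cortex from male rats (~150 g) was washed in Tris-HCl pH 7.4 and incubated in 50 mM Tris-HCl pH 7.7. [3H]ketanserin 0.7 nM final, 15 min at 37 °C; nonspecific binding with methysergide. Filtration and scintillation counting; concentration inhibiting binding by 50% derived from dose-inhibition curves.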

[4] = molecular target: T2, Adrenergic receptor alpha-1 (Rattus norvegicus, UniProt P15823+P23944+P43140); assay: In vitro inhibitory concentration against radioligand [3H]prazosin binding to alpha-1 adrenergic receptor in rat cortical membrane.; assay type: cell membranes
T2 sequence (P15823 whole entry): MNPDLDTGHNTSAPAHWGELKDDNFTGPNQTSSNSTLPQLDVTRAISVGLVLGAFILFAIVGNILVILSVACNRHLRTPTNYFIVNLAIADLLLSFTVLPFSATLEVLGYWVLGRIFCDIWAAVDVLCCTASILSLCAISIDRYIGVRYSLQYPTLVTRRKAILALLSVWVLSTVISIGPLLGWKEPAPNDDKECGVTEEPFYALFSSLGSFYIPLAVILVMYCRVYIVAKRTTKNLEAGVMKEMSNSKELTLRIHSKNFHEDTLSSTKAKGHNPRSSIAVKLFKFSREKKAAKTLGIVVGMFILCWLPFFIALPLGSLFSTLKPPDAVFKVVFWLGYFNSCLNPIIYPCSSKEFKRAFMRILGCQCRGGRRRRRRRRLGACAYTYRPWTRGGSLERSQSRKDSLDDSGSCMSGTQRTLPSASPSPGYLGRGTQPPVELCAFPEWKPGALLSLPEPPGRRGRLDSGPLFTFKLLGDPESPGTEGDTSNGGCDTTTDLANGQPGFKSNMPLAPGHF
T2 sequence (P23944 whole entry): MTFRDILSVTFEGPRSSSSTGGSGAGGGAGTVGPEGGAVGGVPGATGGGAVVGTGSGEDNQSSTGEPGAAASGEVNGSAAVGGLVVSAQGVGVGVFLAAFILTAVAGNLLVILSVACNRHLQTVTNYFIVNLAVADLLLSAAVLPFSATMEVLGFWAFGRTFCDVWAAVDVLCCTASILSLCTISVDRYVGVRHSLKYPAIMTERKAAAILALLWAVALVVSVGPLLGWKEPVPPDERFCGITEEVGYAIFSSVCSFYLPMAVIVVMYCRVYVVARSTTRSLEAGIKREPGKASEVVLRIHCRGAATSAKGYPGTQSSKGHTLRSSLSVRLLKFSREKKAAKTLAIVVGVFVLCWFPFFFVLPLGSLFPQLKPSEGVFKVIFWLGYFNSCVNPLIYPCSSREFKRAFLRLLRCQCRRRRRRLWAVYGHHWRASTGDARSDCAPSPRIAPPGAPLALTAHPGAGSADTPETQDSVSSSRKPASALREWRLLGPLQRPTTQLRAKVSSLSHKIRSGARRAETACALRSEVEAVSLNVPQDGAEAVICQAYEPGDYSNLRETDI
T2 sequence (P43140 whole entry): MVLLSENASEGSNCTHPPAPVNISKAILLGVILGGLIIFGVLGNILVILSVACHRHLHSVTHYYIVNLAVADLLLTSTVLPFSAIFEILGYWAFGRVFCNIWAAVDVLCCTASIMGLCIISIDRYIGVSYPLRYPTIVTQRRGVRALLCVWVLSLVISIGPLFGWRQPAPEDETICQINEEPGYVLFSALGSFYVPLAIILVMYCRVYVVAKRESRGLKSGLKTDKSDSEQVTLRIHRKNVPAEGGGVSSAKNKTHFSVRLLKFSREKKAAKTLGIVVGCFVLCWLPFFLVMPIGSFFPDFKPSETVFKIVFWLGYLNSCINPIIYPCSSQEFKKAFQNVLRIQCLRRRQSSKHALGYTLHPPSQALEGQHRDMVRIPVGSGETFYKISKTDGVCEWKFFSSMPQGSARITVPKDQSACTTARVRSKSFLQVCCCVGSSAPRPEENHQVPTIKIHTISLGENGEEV
How it was run: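 Male CRL:CD(SD)BR-COBS rats (~150 g) were decapitated. Cortex was homogenized in 50 mM Tris-HCl pH 7.4, spun at 50000g, given 10 min at 37 °C and washed. Incubation buffer had 0.1% ascorbic acid and 10 μM pargyline. GF/B filtration and scintillation counting; IC50 from dose-inhibition curves.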

[5] = molecular target: D(2) dopamine receptor (Rattus norvegicus, UniProt P61169); assay: In vitro inhibitory concentration against radioligand [3H]spiperone binding to Dopamine receptor D2 in rat striatal membrane; assay type: cell membranes, Striatum
How it was run: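 Rat striatum was used, with incubation buffer 50 mM Tris-HCl pH 7.1 plus pargyline 10 μM, NaCl 120 mM, KCl 5 mM, CaCl2 2 mM, MgCl2 1 mM and 0.1% ascorbic acid. [3H]spiperone 0.2 nM final, 15 min at 37 °C; (-)sulpiride 100 μM defined nonspecific binding. GF/B filtration, scintillation counting, IC50 from fitted curves.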

Sequence of 5-hydroxytryptamine receptor 2A (P14842 whole entry): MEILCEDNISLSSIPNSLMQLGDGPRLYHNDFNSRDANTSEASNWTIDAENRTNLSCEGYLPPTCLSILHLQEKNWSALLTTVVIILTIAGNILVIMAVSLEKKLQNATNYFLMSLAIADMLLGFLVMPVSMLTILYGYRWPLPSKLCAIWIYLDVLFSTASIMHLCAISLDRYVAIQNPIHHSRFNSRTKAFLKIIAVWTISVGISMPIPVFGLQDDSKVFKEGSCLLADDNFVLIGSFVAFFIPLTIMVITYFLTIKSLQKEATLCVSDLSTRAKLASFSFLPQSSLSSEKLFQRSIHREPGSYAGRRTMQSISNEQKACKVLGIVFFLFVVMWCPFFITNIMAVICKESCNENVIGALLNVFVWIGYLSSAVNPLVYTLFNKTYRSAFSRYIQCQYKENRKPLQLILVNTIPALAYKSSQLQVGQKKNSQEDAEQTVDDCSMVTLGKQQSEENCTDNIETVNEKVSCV

| SMILES | IC50 [1] [nM] | IC50 [2] [nM] | IC50 [3] [nM] | IC50 [4] [nM] | IC50 [5] [nM] |
| --- | --- | --- | --- | --- | --- |
| Cc1sc2nc(SCCCN3CCN(c4ncccn4)CC3)n(N)c(=O)c2c1C | 600 | 6.8 | 1000 | 506 | 2000 |
| COc1ccccc1N1CCN(CCCSc2nc3sc(C)c(C)c3c(=O)n2N)CC1 | 400 | 0.3 | 300 | 7.3 | 60 |
| COc1ccccc1C1CCN(CCCSc2nc3sc(C)c(C)c3c(=O)n2N)CC1 | 800 | 0.8 | 300 | 36 | 100 |
